From the EternaBench riboswitch data

System: MS2 coat protein
Experiment: apparent Kd, MS2 coat protein; higher = weaker binding; RNA-MaP array; FMN 200 µM where present
In short: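 On Illumina sequencing-chip clusters, designs were transcribed by stalled E. coli RNA polymerase and titrated with SNAP-549-labelled MS2 coat protein (0.7 or 1.5 nM, doubling to 3 µM), without and then with constant ligand, in 100 mM Tris-HCl pH 7.5, 80 mM KCl, 4 mM MgCl2, BSA, DTT, yeast tRNA and Tween-20. Apparent Kd is the median of filtered per-cluster curve fits to green signal normalised to red-channel RNA signal and control-cluster median Fmax.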

[1] = designed as: ON switch for flavin mononucleotide, no ligand
[2] = ligand present: flavin mononucleotide, designed as: ON switch for flavin mononucleotide
[3] = designed as: OFF switch for flavin mononucleotide, no ligand
[4] = ligand present: flavin mononucleotide, designed as: OFF switch for flavin mononucleotide

Sequence | apparent Kd [1] [nM] | apparent Kd [2] [nM] | apparent Kd [3] [nM] | apparent Kd [4] [nM]
CGCGAAAACAUAGGAUAUUGUUACAUGAGGAUCACCCAUGUCAACCAUUUAUCUCAAAUUGUUGACAAGAAGGAUGAGGUCGCG | 113 | 28.4 |  | 
CGCGAAUUACAGAAGGGACAAGGGAUAAAACCCAGGUCUUGCAGUAGACAUGAGGAUCACCCAUGUCAGGAUAUGUAGAGAGUU |  |  | 17.2 | 95.5
CGCGGACAAGAGAAGGCCAGACCUCGGAACCUGAGGCACCGCUAGGCAUGGAGGAUAUCUUGACAUGAGGAUCACCCAUGUACU | 665 | 33.7 |  | 
CGCUAAUAAAUAGUAAUAAAAGUACAGGAUAUGUUACAUGAGGAUCACCCAUGUAUUGGGUAAGAACAGAAGGGUAUAUUAGCG |  |  | 153 | 115
CGCUACUGCCAGAAGGACAUGAGGAUCACCCAUGUAGGAUAUGGGUGUCGAGGACCAGUGUAGAGAAACUACGCUACAGUAGCG | 958 | 57.6 |  | 
CGCUAUGAUGGGUUUAAUGGAGCAUAGGAUAUGCUUGUACAUGAGGAUCACCCAUGUUAUAUUUUGCAGAAGGGUGCAUUUGCG | 284 | 95.3 |  | 
CGCUUCUUAGUCAGGAUAUUGUCUGCACAGGGUAGUAAGAAGGGACAUGAGGAUCACCCAUGUAUAACGGUACC |  |  | 51.8 | 49.1
CGGACAAUGCCCGAGACAUGAGGAUCACCCAUGUUAGCAGCACAGGAUAUCAUGUUUUGUAAAGGUGAGAAGGGUGAUUGCAUC | 102 | 68.2 |  | 
CGGAUUAUGUGAGGAUAUAAUCGUUUCCAUUGAUUAGAAGGCACAUGAGGAUCACCCAUGUGGCAUGUAAUGCCAUGUGACGCU |  |  | 442 | 41.3
CGGCACCAAGGAUAUACAUGAGGAUCACCCAUGUUUUUUGGGCCCUAAAGAUCUACGUGUAGAAGGUGGGUCGA |  |  | 58.8 | 59.6
CGGUAUAUGAAGGGCGAAAGCCCACAUGAGGAUCACCCAUGUAGAAGGCGGGCCGCAACGCGGCCCGAGGAUAUACAAUAUACA |  |  | 6.5 | 12.4
CGGUCACAUGAGGAUCACCCAUGUACCUACGCGAUGAAGUCGCAGGAUAUCCAUUACUUUACGUAGGAGAAGGGUGACGCUCGC | 51.1 | 34 |  | 
CGGUCGAUGUAAGGAUAUCGACUGGAUAACAGUCGAGAAGGUACAUGAGGAUCACCCAUGUAAUCCUAAUAAUAAUAACGACCG |  |  | 12.6 | 18
CGGUGACAUGAGGAUCACCCAUGUUAGGAUAUACAAAAGCUCGCUCAAGGGCGGCGAAGUAGAAGGAGCGUGCC |  |  | 21.7 | 29.7
CGGUGACGUGUAGGAUAUGGCGAUGGGUUUUGGCCAGAAGGACAUGAGGAUCACCCAUGUGGUAGAGGGCUGGCGGCCGCCCGU |  |  | 26.5 | 60
CGGUGCUGAGGAUAUACAUGAGGAUCACCCAUGUGUUCUAGCUAGCGUACUGGCAGAUGUAGAAGGCGGUACUG |  |  | 18.2 | 75.7
CGGUUGUCAGGAUAUACGAACAUGUCGCCAGAUGUCAUGGUACAUGAGGAUCACCCAUGUAGAAGGGAGGAGGU |  |  | 135 | 80
CGGUUUCACAUUUUAGUGAUUUAUACAGAAGGCCAUACACAUGAGGAUCACCCAUGUCAGGAAUUGGAGGAUAUGUUAUUGACG | 6.1 | 4.4 |  | 
CGUAAGAUGCAGAAGGUGUUAGCUAGAGCUACGACAUGAGGAUCACCCAUGUACUAGAAACAGUACAAGGAUAUGCAUCUUACU | 18.4 | 6.25 |  | 
CGUACUCAAGUGAGGAUAUUGUCUCGGAUACGAAACAAGAAGGCACAUGAGGAUCACCCAUGUAGAGAGUACGA |  |  | 16.2 | 14.3
CGUAGGAUCCAGAAGGCAUGAACAUGAGGAUCACCCAUGUGAAAAGACAUGAGGAUAUGGAUCCUACGAAAAGUGCGAAAGCAC | 5.53 | 5.47 |  | 
CGUCCACAUGAGGAUCACCCAUGUCAGGAUAUACAAAUGCCAGGUCGCGGGCCAGGCGGUAGAAGGGACGUGGC |  |  | 23.1 | 18.6
CGUCUAUGCAAGAAGGCAUGAAACAUGAGGAUCACCCAUGUCAAAGACAUGAGGAUAUUGCAUAGACGAAAAGUGCGAAAGCAC |  | 3.32 |  | 
CGUGACGACAUAGGAUAUUGAUACAUGAGGAUCACCCAUGUCACCCAUUUAUCUCAAAUUGUUGACAAGAAGGAUGUGGUCACG | 16.7 | 10.8 |  | 
CGUGACUCAGGAUAUCUAUAGUGUCACAUGAGGAUCACCCAUGUCCAGCGAAAGCUGGAGGGAGAAGGGAGUCACG |  |  | 96.7 | 39.9
CGUGGUUGGGAGGAUAUGCACGUGAACGCUAUUGUAGAAGGUCCGACAUGAGGAUCACCCAUGUAGGUGUCACG |  |  | 168 | 147
CGUUAUGAUAGAGGAUAUGUAAUACAUGAGGAUCACCCAUGUUACAUGGGUAAUAUUAAUAAUUAACAGAAGGCUAUCCUUUCG |  |  | 484 | 149
CGUUCACAUGAGGAUCACCCAUGUCAGAUUUGGUCAGGAUAUGGUCGGCAUCCGCUAUUGCCAGAAGGGACUGUUG | 55.3 | 36.3 |  | 
